Reference: ChEMBL document CHEMBL1933016, “Hydroxycoumarins as selective MAO-B inhibitors” (Bioorg Med Chem Lett, 2012)

Key:
[1] = target: T1, Amine oxidase [flavin-containing] A (Homo sapiens, UniProt P21397); test: Inhibition of human recombinant MAOA expressed in baculovirus-infected BTI insect cells assessed as conversion of p-tyramine into p-hydroxyphenyl-acetaldehyde at 100 uM after 15 mins by fluorimetric assay; conditions: 0.25 h
T1 sequence (P21397 whole entry): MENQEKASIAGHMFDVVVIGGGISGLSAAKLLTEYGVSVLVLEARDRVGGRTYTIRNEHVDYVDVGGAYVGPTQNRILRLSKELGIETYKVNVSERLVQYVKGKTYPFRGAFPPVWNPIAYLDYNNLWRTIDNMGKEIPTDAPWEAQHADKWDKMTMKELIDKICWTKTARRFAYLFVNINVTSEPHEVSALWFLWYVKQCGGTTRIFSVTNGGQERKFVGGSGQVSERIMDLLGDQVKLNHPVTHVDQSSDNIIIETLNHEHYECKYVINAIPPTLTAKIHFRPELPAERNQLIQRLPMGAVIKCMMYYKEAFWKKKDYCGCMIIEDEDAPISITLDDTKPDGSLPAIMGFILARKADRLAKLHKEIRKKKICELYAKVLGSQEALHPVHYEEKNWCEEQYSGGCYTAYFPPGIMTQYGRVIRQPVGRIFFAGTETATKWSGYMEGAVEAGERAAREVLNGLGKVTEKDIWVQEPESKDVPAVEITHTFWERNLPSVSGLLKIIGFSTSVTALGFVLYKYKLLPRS
Procedure, shortened: (§1)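 Recombinant hMAO-A or hMAO-B was adjusted to the same velocity (165 pmol p-tyramine/min; specific activity 150 nmol/min/mg for A, 22 for B). Enzyme and drug in 0.05 M sodium phosphate pH 7.4 were preincubated 15 min at 37 °C. Amplex Red, 1 U/mL HRP and 1 mM p-tyramine (final) were added, and resorufin fluorescence was read at 37 °C. Values were background-subtracted against enzyme-free blanks with vehicle controls.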

[2] = target: T2, Amine oxidase [flavin-containing] B (Homo sapiens, UniProt P27338); test: Inhibition of human recombinant MAOB expressed in baculovirus-infected BTI insect cells assessed as using transformed p-tyramine at 100 uM after 15 mins by fluorimetric assay; conditions: 0.25 h; procedure, shortened: as §1
T2 sequence (P27338 whole entry): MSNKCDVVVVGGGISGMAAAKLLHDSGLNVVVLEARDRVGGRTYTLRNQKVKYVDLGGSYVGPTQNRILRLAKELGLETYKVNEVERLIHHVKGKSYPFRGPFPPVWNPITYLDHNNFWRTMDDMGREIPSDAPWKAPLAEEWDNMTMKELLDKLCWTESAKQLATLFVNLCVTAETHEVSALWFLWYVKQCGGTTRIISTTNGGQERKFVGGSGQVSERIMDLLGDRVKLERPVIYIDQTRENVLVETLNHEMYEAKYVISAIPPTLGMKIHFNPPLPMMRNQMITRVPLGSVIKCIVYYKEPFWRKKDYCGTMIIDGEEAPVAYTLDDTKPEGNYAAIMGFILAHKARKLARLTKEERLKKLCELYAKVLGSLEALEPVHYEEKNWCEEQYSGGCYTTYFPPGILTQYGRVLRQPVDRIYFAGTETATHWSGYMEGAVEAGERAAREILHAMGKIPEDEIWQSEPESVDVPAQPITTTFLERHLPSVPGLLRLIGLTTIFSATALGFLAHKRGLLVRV

[3] = target: T2, Amine oxidase [flavin-containing] B; test: Inhibition of human recombinant MAOB expressed in baculovirus-infected BTI insect cells assessed as using transformed p-tyramine after 15 mins by fluorimetric assay; assay type: single protein
Homo sapiens = species: Homo sapiens; test: Selectivity index, ratio of IC50 for human recombinant MAOA to IC50 for human recombinant MAOB
Procedure, shortened: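 The index is IC50(MAO-A)/IC50(MAO-B) from the fluorimetric Amplex Red/p-tyramine assay on recombinant human isoforms.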

inhibition (INH) [1] | inhibition (INH) [2] | IC50 [3] [µM] | Ratio IC50 (Homo sapiens) | SMILES
Not Active | Not Active |  |  | COc1ccc(-c2c(O)c3cc(Cl)ccc3oc2=O)cc1
Not Active |  |  |  | COc1ccc(-c2c(O)c3ccccc3oc2=O)cc1Cl
Not Active |  | 42.7 | > 2.3 | COc1ccc(-c2c(O)c3cc(C)ccc3oc2=O)cc1Cl
Not Active |  | 32 | > 3.1 | COc1ccc(-c2c(O)c3cc(C)ccc3oc2=O)cc1
Not Active | Not Active |  |  | O=c1oc2ccccc2c(O)c1-c1ccccc1
Not Active |  | 69.6 | > 1.4 | COc1ccc(-c2c(O)c3ccccc3oc2=O)cc1
Not Active |  | 2.79 | > 36 | COc1ccc(-c2c(O)c3cc(Cl)ccc3oc2=O)cc1Cl
